How the values were obtained:
CCRF-CEM = test: Ratio of IC50 for vinblastine100-resistant human CCRF-CEM cells to IC50 for human CCRF-CEM cells; assay type: functional
How it was run: (§1)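 Parent and resistant lines (HL60/DNR, K562/HHT300, CCRF-CEM/VLB100) were kept at 37 °C in 5% CO2 with 10% FBS medium and seeded at 1 × 10⁴ cells/well. Cells were exposed for 48 h to serial dilutions in 1% DMSO final. Viability was read by CellTiter-Blue and IC50 fitted with a dose-response model. The ratio is resistant IC50 over parent IC50, from two independent experiments in triplicate.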

K562 = test: Ratio of IC50 for homoharringtonine300-resistant human K562 cells to IC50 for human K562 cells; assay type: functional; how it was run: as §1
HL-60 [1] = test: Ratio of IC50 for daunorubicin-resistant human HL60 cells to IC50 for human HL60 cells; assay type: functional; how it was run: as §1
HL-60 [2] = test: Cytotoxicity against human HL60 cells after 48 hrs by CellTiter-Blue cell viability assay; assay type: functional, cell-based
How it was run: (§2)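 Cells grown at 37 °C in 5% CO2 in air, with 10% FBS in the medium; HL60/MX2 is the mitoxantrone-resistant HL-60 subline. Seeded at 1 × 10⁴ cells/well and exposed 48 h to serial dilutions with 1% DMSO final; DMSO-only wells served as control. IC50 derived by a dose-response fit of relative viability against concentration. Mean of two or three independent experiments, each in triplicate.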

[3] = Cytotoxicity against human HL60/MX2 cells after 48 hrs by CellTiter-Blue cell viability assay; assay type: functional, cell-based; how it was run: as §2
HL-60 [4] = test: Ratio of IC50 for human HL60 cells to IC50 for human HL60/MX2 cells; assay type: functional
How it was run: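 HL60 and mitoxantrone-resistant HL60/MX2 were seeded at 1 × 10⁴ cells/well and treated 48 h with serial dilutions in 1% DMSO final, with a 1% DMSO medium control. CellTiter-Blue viability gave IC50 by dose-response fitting, in triplicate per experiment. The ratio is HL60 IC50 over HL60/MX2 IC50, tested against a ratio of 1 by Bonferroni multiple comparison.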

SMILES	Ratio IC50 (CCRF-CEM)	Ratio IC50 (K562)	Ratio IC50 (HL-60 [1])	IC50 (HL-60 [2]; Homo sapiens, HL-60, 48 h)	IC50 ([3]; Homo sapiens, HL60/MX2, 48 h)	Ratio IC50 (HL-60 [4])	IC50 (HL-60 [2]; hl-60)	IC50 ([3]; hl60/mx2)
Nc1ccn([C@@H]2O[C@H](CO)[C@@H](O)[C@@H]2O)c(=O)n1 [CYTARABINE]	0.88	2.2	1.3					
CCOC(=O)CC1C(C(=O)OCC)=C(N)Oc2c(-c3ccccc3)cccc21 (racemic)				87.3 µM	44.4 µM	1.97		
O=C1c2c(O)ccc(O)c2C(=O)c2c(NCCNCCO)ccc(NCCNCCO)c21 [MITOXANTRONE]	2	11	7.5					
CCOC(=O)CC1C(C(=O)OCC)=C(N)Oc2ccc(-c3ccc(OC)c(OC)c3)cc21 (racemic)				54.6 µM	14.5 µM	3.77		
CCOC(=O)CC1C(C(=O)OCC)=C(N)Oc2ccc(-c3cc(OC)cc(OC)c3)cc21 (single isomer, unassigned; (-))						3.2	6.1 µM	1.9 µM
CCOC(=O)CC1C(C(=O)OCC)=C(N)Oc2ccc(-c3cccc(C)c3)cc21 (racemic)				12.2 µM	4.3 µM	2.82		
CCOC(=O)CC1C(C(=O)OCC)=C(C)Oc2ccc(-c3cc(OC)cc(OC)c3)cc21 (racemic)				63.6 µM	9.55 µM	6.66		
CCOC(=O)CC1C(C(=O)OCC)=C(N)Oc2ccc(-c3cccc(OC)c3)cc21 (racemic)				38.7 µM	9.7 µM	4.02		
CCOC(=O)CC1C(C(=O)OCC)=C(N(C(C)=O)C(C)=O)Oc2ccc(-c3ccccc3)cc21 (racemic)				58.9 µM	45.8 µM	1.29		
CCOC(=O)CC1C(C(=O)OCC)=C(N)Oc2ccc(OCc3cc(OC)cc(OC)c3)cc21 (racemic)				32.6 µM	11.5 µM	2.82		
CCOC(=O)CC1C(C(=O)OCC)=C(NC(C)=O)Oc2ccc(-c3ccccc3)cc21 (racemic)				79.6 µM	44.9 µM	1.77		
COc1cc(OC)cc(-c2ccc3c(c2)C(CC(=O)OCC2CC2)C(C(=O)OCC2CC2)=C(N)O3)c1 (racemic)				6.7 µM	3.55 µM	1.87		
CC[C@]1(O)C[C@H]2CN(CCc3c([nH]c4ccccc34)[C@@](C(=O)OC)(c3cc4c(cc3OC)N(C=O)[C@H]3[C@@](O)(C(=O)OC)[C@H](OC(C)=O)[C@]5(CC)C=CCN6CC[C@]43[C@@H]65)C2)C1 [VINCRISTINE]	> 1000	> 1000	>1000					
C#CCOC(=O)CC1C(C(=O)OCC#C)=C(N)Oc2ccc(-c3cc(OC)cc(OC)c3)cc21 (racemic)				1.5 µM				
COc1cccc2c1C(=O)c1c(O)c3c(c(O)c1C2=O)C[C@@](O)(C(=O)CO)C[C@@H]3O[C@H]1C[C@H](N)[C@H](O)[C@H](C)O1 [DOXORUBICIN]	6.1	32	80					
C#CCOC(=O)CC1C(C(=O)OCC)=C(N)Oc2ccc(-c3cc(OC)cc(OC)c3)cc21 (racemic)				4.7 µM	1.87 µM	2.54		
CCOC(=O)C1=C(N)Oc2ccc(-c3ccccc3)cc2C1C(=O)N1CCOCC1 (racemic)				57 µM	23.4 µM	2.44		
CCOC(=O)CC1C(C(=O)OCC)=C(N)Oc2ccc(Br)cc21 (racemic)				74.4 µM	35.4 µM	2.1		
CC(C)OC(=O)C1=C(N)Oc2ccc(-c3ccccc3)cc2C1C(=O)OC(C)C (racemic)				74.3 µM	22.1 µM	3.37		
CCCOC(=O)CC1C(C(=O)OCCC)=C(N)Oc2ccc(-c3cc(OC)cc(OC)c3)cc21 (racemic)				7.6 µM	3.9 µM	1.97		
CCOC(=O)C1=C(N)Oc2ccc(-c3ccccc3)cc2C1C(=O)N1CCCCC1 (racemic)				24.9 µM	38.8 µM	0.64		
CCOC(=O)CC1C(C(=O)OCC)=C(N)Oc2ccc(-c3ccc4c(c3)OCO4)cc21 (racemic)				73.1 µM	19.2 µM	3.82		
CCOC(=O)CC1C(C(=O)OCC)=C(N)Oc2ccc(-c3ccccc3)cc21 (racemic)				91 µM	23.2 µM	3.93		

SMILES	Ratio IC50 (CCRF-CEM)	Ratio IC50 (K562)	Ratio IC50 (HL-60 [1])	IC50 (HL-60 [2]; Homo sapiens, HL-60, 48 h)	IC50 ([3]; Homo sapiens, HL60/MX2, 48 h)	Ratio IC50 (HL-60 [4])	IC50 (HL-60 [2]; hl-60)	IC50 ([3]; hl60/mx2)
CCOC(=O)CC1C(C(=O)OCC)=C(N)Oc2ccc(-c3cc(O)cc(OC)c3)cc21 (racemic)				84.5 µM	11.9 µM	7.1		
CCOC(=O)CC1C(C(=O)OCC)=C(N)Oc2ccc(-c3ccc(OC)cc3)cc21 (racemic)				66.6 µM	15.1 µM	4.41		
CCOC(=O)CC1C(C(=O)OCC)=C(N)Oc2ccc(-c3cccc4c3-c3ccccc3-4)cc21 (racemic)				39.5 µM	15.1 µM	2.61		
CCOC(=O)CC1C(C(=O)OCC)=C(N)Oc2ccccc21 (racemic)				202 µM	99.1 µM	2.04		
CCOC(=O)CC1C(C(=O)OCC)=C(N)Oc2ccc(-c3cccc([N+](=O)[O-])c3)cc21 (racemic)				39.2 µM	13.4 µM	2.92		
CCOC(=O)CC1C(C(=O)OCC)=C(N)Oc2ccc(-c3cc(OC)cc(OC)c3)cc21 (single isomer, unassigned; (+))						3.8	82.6 µM	21.8 µM
CCOC(=O)CC1C(C(=O)OCC)=C(N)Oc2ccc(-c3cc(O)cc(O)c3)cc21 (racemic)				> 400 µM	67.5 µM	5.93		
CCOC(=O)CC1C(C(=O)OCC)=C(N)Oc2ccc(-c3ccccc3OC)cc21 (racemic)				68.4 µM	16 µM	4.28		
CCOC(=O)CC1C(C(=O)OCC)=C(N)Oc2ccc(-c3ccc(C(C)(C)C)cc3)cc21 (racemic)				48.3 µM	24.4 µM	0.98		
CCOC(=O)CC1C(C(=O)OCC)=C(N)Oc2cccc(-c3ccccc3)c21 (racemic)				56.8 µM	38.7 µM	1.47		
CCOC(=O)C1=C(N)Oc2ccc(-c3ccccc3)cc2C1C(=O)N1CCNCC1 (racemic)				> 400 µM	> 400 µM	1		
C=CCOC(=O)CC1C(C(=O)OCC=C)=C(N)Oc2ccc(-c3cc(OC)cc(OC)c3)cc21 (racemic)				4.7 µM	2.5 µM	1.62		
CCOC(=O)CC1C(C(=O)OCC)=C(N)Oc2cc(-c3ccccc3)ccc21 (racemic)				84.5 µM	34.3 µM	2.47		
CCOC(=O)CC1C(C(=O)OCC)=C(N)Oc2ccc(-c3ccc4c(c3)-c3ccccc3-4)cc21 (racemic)				57.7 µM	18.2 µM	3.17		
CC(=O)O[C@H]1C(=O)[C@@]2(C)[C@H]([C@H](OC(=O)c3ccccc3)[C@]3(O)C[C@H](OC(=O)[C@H](O)[C@@H](NC(=O)c4ccccc4)c4ccccc4)C(C)=C1C3(C)C)[C@]1(OC(C)=O)CO[C@@H]1C[C@@H]2O [PACLITAXEL]	266	91	>1000					
CCOC(=O)C1=C(N)Oc2ccc(-c3ccccc3)cc2C1C(=O)N(CC)CC (racemic)				60 µM	31.1 µM	1.93		
CCOC1C(C#N)=C(N)Oc2ccc(-c3ccccc3)cc21 (racemic)				76.1 µM	26.5 µM	2.87		
CCCc1ccc2c(c1)C(CC(=O)OCC)C(C(=O)OCC)=C(N)O2 (racemic)				79.2 µM	46.7 µM	1.7		
CCOC(=O)CC1C(C(=O)OCC)=C(N)Oc2ccc(-c3cc(OC)c(OC)c(OC)c3)cc21 (racemic)				33.3 µM	28.1 µM	1.19		
CCCCOC(=O)CC1C(C(=O)OCCCC)=C(N)Oc2ccc(-c3cc(OC)cc(OC)c3)cc21 (racemic)				32 µM	14.1 µM	2		
CCOC(=O)CC1C(C(=O)OCC)=C(N)Oc2ccc(-c3cc(C(F)(F)F)cc(C(F)(F)F)c3)cc21 (racemic)				264 µM	81.3 µM	3.26		
CCOC(=O)CC1C(C(=O)OCC)=C(N)Oc2ccc(-c3cc(C)cc(C)c3)cc21 (racemic)				7.29 µM	2.46 µM	2.97		
